Data as given in ChEMBL document CHEMBL4689842, “EUbOPEN Chemogenomics Library wave 1” (2021).
Where “and” joins values, the source holds several entries; their conditions need not be identical. Equal entries are not always repeated.

Test system: U2OS
Test: Multiplex assay against U2OS
Format: toxicity, cell-based
Details: human
Method in brief: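 Live cells were stained at seeding with Hoechst33342, BioTracker Green Microtubule Cytoskeleton Dye, MitoTracker Red and Annexin V Alexa Fluor 680. Following compound addition, they were imaged on a CQ1 microscope at 37°C and 5% CO2 and gated by CellPathfinder machine learning into Hoechst high-intensity objects or normal cells, with normal cells split into healthy, pyknosed or fragmented nuclei and pyknosed cells into mitotic or apoptotic. Tubulin, mitochondrial-mass and membrane-permeability phenotypes are per cents of healthy-nucleus cells.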

[1] = 12 h, 1 µM, compound concentration 1 uM, replicate 1
[2] = 12 h, 1 µM, compound concentration 1 uM, replicate 2
[3] = 12 h, 10 µM, compound concentration 10 uM, replicate 1
[4] = 12 h, 10 µM, compound concentration 10 uM, replicate 2
[5] = 24 h, 1 µM, compound concentration 1 uM, replicate 1
[6] = 24 h, 1 µM, compound concentration 1 uM, replicate 2
[7] = 24 h, 10 µM, compound concentration 10 uM, replicate 1
[8] = 24 h, 10 µM, compound concentration 10 uM, replicate 2
[9] = 48 h, 1 µM, compound concentration 1 uM, replicate 1
[10] = 48 h, 1 µM, compound concentration 1 uM, replicate 2
[11] = 48 h, 10 µM, compound concentration 10 uM, replicate 1
[12] = 48 h, 10 µM, compound concentration 10 uM, replicate 2

## CC1=C(C(=O)Nc2cc3cn[nH]c3cc2F)C(c2ccc(C(F)(F)F)cc2)CC(=O)N1 (stereo not given)
[1]
  Population Apoptotic (%): 46%
  Population Fragmented Nuclei (%): 9%
  Population Healthy Nuclei (%): 78%
  Population Hoechst High Intensity Objects (%): 4%
  Population Membrane Permeable-Phenotype (%): 6%
  Population Mitochondria Different-Phenotype (%): 5%
  Population Mitotic Cells (%): 53%
  Population Normal (%): 95%
  Population Pyknosed Nuclei (%): 12%
  Population Tubulin-Different-Phenotype (%): 10%
  Total Cell Count: 190
[2]
  Population Apoptotic (%): 50%
  Population Fragmented Nuclei (%): 2%
  Population Healthy Nuclei (%): 93%
  Population Hoechst High Intensity Objects (%): 10%
  Population Membrane Permeable-Phenotype (%): 4%
  Population Mitochondria Different-Phenotype (%): 9%
  Population Mitotic Cells (%): 50%
  Population Normal (%): 89%
  Population Pyknosed Nuclei (%): 4%
  Population Tubulin-Different-Phenotype (%): 14%
  Total Cell Count: 76
[3]
  Population Apoptotic (%): 40%
  Population Fragmented Nuclei (%): 7%
  Population Healthy Nuclei (%): 77%
  Population Hoechst High Intensity Objects (%): 8%
  Population Membrane Permeable-Phenotype (%): 3%
  Population Mitochondria Different-Phenotype (%): 9%
  Population Mitotic Cells (%): 60%
  Population Normal (%): 91%
  Population Pyknosed Nuclei (%): 14%
  Population Tubulin-Different-Phenotype (%): 4%
  Total Cell Count: 223
[4]
  Population Apoptotic (%): 50%
  Population Fragmented Nuclei (%): 21%
  Population Healthy Nuclei (%): 70%
  Population Hoechst High Intensity Objects (%): 9%
  Population Membrane Permeable-Phenotype (%): 5%
  Population Mitochondria Different-Phenotype (%): 12%
  Population Mitotic Cells (%): 50%
  Population Normal (%): 90%
  Population Pyknosed Nuclei (%): 7%
  Population Tubulin-Different-Phenotype (%): 25%
  Total Cell Count: 97
[5]
  Population Apoptotic (%): 56%
  Population Fragmented Nuclei (%): 8%
  Population Healthy Nuclei (%): 82%
  Population Hoechst High Intensity Objects (%): 2%
  Population Membrane Permeable-Phenotype (%): 6%
  Population Mitochondria Different-Phenotype (%): 9%
  Population Mitotic Cells (%): 43%
  Population Normal (%): 97%
  Population Pyknosed Nuclei (%): 8%
  Population Tubulin-Different-Phenotype (%): 9%
  Total Cell Count: 176
[6]
  Population Apoptotic (%): 42%
  Population Fragmented Nuclei (%): 7%
  Population Healthy Nuclei (%): 86%
  Population Hoechst High Intensity Objects (%): 4%
  Population Membrane Permeable-Phenotype (%): 10%
  Population Mitochondria Different-Phenotype (%): 13%
  Population Mitotic Cells (%): 57%
  Population Normal (%): 95%
  Population Pyknosed Nuclei (%): 6%
  Population Tubulin-Different-Phenotype (%): 16%
  Total Cell Count: 93
[7]
  Population Apoptotic (%): 66%
  Population Fragmented Nuclei (%): 6%
  Population Healthy Nuclei (%): 86%
  Population Membrane Permeable-Phenotype (%): 1%
  Population Mitochondria Different-Phenotype (%): 6%
  Population Mitotic Cells (%): 33%
  Population Pyknosed Nuclei (%): 7%
  Population Tubulin-Different-Phenotype (%): 4%
  Total Cell Count: 277
[8]
  Population Apoptotic (%): 75%
  Population Fragmented Nuclei (%): 23%
  Population Healthy Nuclei (%): 68%
  Population Hoechst High Intensity Objects (%): 6%
  Population Membrane Permeable-Phenotype (%): 4%
  Population Mitochondria Different-Phenotype (%): 14%
  Population Mitotic Cells (%): 25%
  Population Normal (%): 93%
  Population Pyknosed Nuclei (%): 8%
  Population Tubulin-Different-Phenotype (%): 29%
  Total Cell Count: 119
[9]
  Population Apoptotic (%): 34%
  Population Fragmented Nuclei (%): 7%
  Population Healthy Nuclei (%): 85%
  Population Hoechst High Intensity Objects (%): 2%
  Population Membrane Permeable-Phenotype (%): 3%
  Population Mitochondria Different-Phenotype (%): 12%
  Population Mitotic Cells (%): 65%
  Population Normal (%): 97%
  Population Pyknosed Nuclei (%): 7%
  Population Tubulin-Different-Phenotype (%): 11%
  Total Cell Count: 181
[10]
  Population Apoptotic (%): 75%
  Population Fragmented Nuclei (%): 6%
  Population Healthy Nuclei (%): 90%
  Population Hoechst High Intensity Objects (%): 4%
  Population Membrane Permeable-Phenotype (%): 6%
  Population Mitochondria Different-Phenotype (%): 18%
  Population Mitotic Cells (%): 25%
  Population Normal (%): 95%
  Population Pyknosed Nuclei (%): 2%
  Population Tubulin-Different-Phenotype (%): 12%
  Total Cell Count: 77
[11]
  Population Fragmented Nuclei (%): 7%
  Population Healthy Nuclei (%): 77%
  Population Hoechst High Intensity Objects (%): 2%
  Population Membrane Permeable-Phenotype (%): 3%
  Population Mitochondria Different-Phenotype (%): 12%
  Population Normal (%): 97%
  Population Pyknosed Nuclei (%): 15%
  Population Tubulin-Different-Phenotype (%): 3%
  Total Cell Count: 438
[12]
  Population Apoptotic (%): 50%
  Population Fragmented Nuclei (%): 15%
  Population Healthy Nuclei (%): 76%
  Population Hoechst High Intensity Objects (%): 3%
  Population Membrane Permeable-Phenotype (%): 8%
  Population Mitochondria Different-Phenotype (%): 28%
  Population Mitotic Cells (%): 50%
  Population Normal (%): 96%
  Population Pyknosed Nuclei (%): 8%
  Population Tubulin-Different-Phenotype (%): 32%
  Total Cell Count: 170

## CN1CCN(Cc2cc(NC(=O)c3ccc4c(c3)CN(c3ccccc3)CC4)cc(C(F)(F)F)c2)CC1
[1]
  Population Apoptotic (%): 35% and 75%
  Population Healthy Nuclei (%): 63% and 89%
  Population Hoechst High Intensity Objects (%): 2%
  Population Membrane Permeable-Phenotype (%): 28% and 46%
  Population Mitotic Cells (%): 64% and 25%
  Population Normal (%): 97%
  Population Tubulin-Different-Phenotype (%): 98% and 42%
  Total Cell Count: 228 and 171
[2]
  Population Fragmented Nuclei (%): 28% and 15%
  Population Healthy Nuclei (%): 52% and 80%
  Population Hoechst High Intensity Objects (%): 5% and 15%
  Population Membrane Permeable-Phenotype (%): 47% and 37%
  Population Mitotic Cells (%): 65% and 100%
  Population Normal (%): 94% and 84%
  Population Pyknosed Nuclei (%): 19%
  Population Tubulin-Different-Phenotype (%): 100% and 48%
  Total Cell Count: 128 and 83
[5]
  Population Apoptotic (%): 39% and 22%
  Population Fragmented Nuclei (%): 14% and 7%
  Population Healthy Nuclei (%): 46% and 88%
  Population Hoechst High Intensity Objects (%): 10% and 3%
  Population Membrane Permeable-Phenotype (%): 33% and 28%
  Population Mitotic Cells (%): 60% and 77%
  Population Normal (%): 89% and 96%
  Total Cell Count: 255 and 239
[6]
  Population Fragmented Nuclei (%): 19% and 9%
  Population Healthy Nuclei (%): 45% and 80%
  Population Hoechst High Intensity Objects (%): 13% and 11%
  Population Membrane Permeable-Phenotype (%): 36% and 35%
  Population Mitotic Cells (%): 44% and 87%
  Population Normal (%): 86% and 88%
  Total Cell Count: 144 and 92
